Results published in ChEMBL document CHEMBL1275524, “Activities of antifungal agents against yeasts and filamentous fungi: assessment according to the methodology of the European Committee on Antimicrobial Susceptibility Testing” (2008).
Converted amounts (≈) assume the structure as drawn.

Experiments:
[1] = tested on: Meyerozyma guilliermondii; assay: Antifungal activity against Candida guilliermondii by EUCAST method; format: functional
Outline: (§1)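 Broth microdilution in flat-bottom plates in RPMI 1640 with 2% glucose; inoculum 0.5 × 105 to 2.5 × 10^5 CFU/ml. MICs were read spectrophotometrically at 24 h. AMB endpoint: ≥90% growth reduction vs drug-free control well. Azole and CPF endpoint: 50% reduction in optical density. MFC was taken as the lowest concentration giving 99% killing.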

Aspergillus niger [2] = assay: Antifungal activity against Aspergillus niger; format: functional
Cunninghamella [3] = assay: Antifungal activity against Cunninghamella species by EUCAST method; format: functional
Talaromyces marneffei [4] = assay: Antifungal activity against Penicillium marneffei; format: functional
Geotrichum candidum [5] = assay: Antifungal activity against Geotrichum candidum by EUCAST method; format: functional
[6] = Antifungal activity against Rhizopus microsporus var. oligosporus; format: functional
Outline: (§2)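 Broth microdilution following the EUCAST reference procedure for spore-forming moulds, in flat-bottom plates with RPMI 1640 plus 2% glucose. Inoculum was 2 × 10^5 to 5 × 10^5 CFU/ml. MICs were read visually at 24 and 48 h as 100% growth reduction versus a drug-free control for polyenes and azoles. MEC was used for caspofungin. Tests were run in duplicate and repeated twice.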

Lichtheimia corymbifera [7] = assay: Antifungal activity against Absidia corymbifera by EUCAST method; format: functional
Penicillium sp. [8] = assay: Antifungal activity against Penicillium species; format: functional
Aspergillus terreus [9] = assay: Antifungal activity against Aspergillus terreus; format: functional
Geotrichum candidum [10] = assay: Antifungal activity against Geotrichum candidum; format: functional
Aspergillus terreus [11] = assay: Antifungal activity against Aspergillus terreus by EUCAST method; format: functional
Lomentospora prolificans = assay: Antifungal activity against Scedosporium prolificans; format: functional; outline: as §2
Aspergillus flavus [12] = assay: Antifungal activity against Aspergillus flavus; format: functional
Absidia = assay: Antifungal activity against Absidia species; format: functional
Pichia kudriavzevii [13] = assay: Antifungal activity against Candida krusei by EUCAST method; format: functional; outline: as §1
Saccharomyces cerevisiae [14] = assay: Antifungal activity against Saccharomyces cerevisiae; format: functional
Outline: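 Broth microdilution following EUCAST for fermentative yeasts, in flat-bottom plates with RPMI 1640 plus 2% glucose. Inoculum was 0.5 × 10^5 to 2.5 × 10^5 CFU/ml. End points were read spectrophotometrically at 24 h: ≥90% growth reduction versus a drug-free control for amphotericin B, and 50% OD reduction for azoles and caspofungin. MFC was the lowest concentration giving 99% killing.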

[15] = Antifungal activity against Cryptococcus neoformans var. neoformans by EUCAST method; format: functional; conditions: Cryptococcus deneoformans
Outline: (§3)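 EUCAST yeast microdilution, modified for nonfermentative yeasts: plates were sealed and agitated at 350 rpm and 30°C for 48 h.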

Curvularia lunata [16] = assay: Antifungal activity against Curvularia lunata; format: functional
Curvularia australiensis [17] = assay: Antifungal activity against Bipolaris australiensis; format: functional
Outline: (§4)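 Dematiaceous fungi were tested by the EUCAST spore-forming mold reference procedure: flat-bottom microdilution plates, RPMI 1640 plus 2% glucose, inoculum 2 × 105 to 5 × 10^5 CFU/ml. Endpoints were read visually at 24 and 48 h. Polyenes and azoles: 100% growth reduction vs drug-free control. CPF: minimum effective concentration. Run in duplicate and repeated twice.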

Candida parapsilosis [18] = assay: Antifungal activity against Candida parapsilosis; format: functional; conditions: Lodderomyces parapsilosis; outline: as §1
Cryptococcus gattii [19] = assay: Antifungal activity against Cryptococcus neoformans var. gattii; format: functional, Cryptococcus bacillisporus; outline: as §3
Pichia kudriavzevii [20] = assay: Antifungal activity against Candida krusei; format: functional
Outline: (§5)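 EUCAST broth microdilution for yeasts in flat-bottom plates, RPMI 1640 with 2% glucose, inoculum 0.5 × 105 to 2.5 × 10^5 CFU/ml. […] MFC is the lowest concentration giving 99% killing.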

Rhizopus = assay: Antifungal activity against Rhizopus species; format: functional; outline: as §2
Sporothrix schenckii [21] = assay: Antifungal activity against Sporothrix schenckii; format: functional; outline: as §2
Clavispora lusitaniae [22] = assay: Antifungal activity against Candida lusitaniae by EUCAST method; format: functional; outline: as §1
Fusarium oxysporum [23] = assay: Antifungal activity against Fusarium oxysporum; format: functional
Fusarium oxysporum [24] = assay: Antifungal activity against Fusarium oxysporum by EUCAST method; format: functional
Candida tropicalis [25] = assay: Antifungal activity against Candida tropicalis; format: functional; outline: as §1
Trichosporon inkin [26] = assay: Antifungal activity against Trichosporon inkin by EUCAST method; format: functional
Outline: (§6)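 Nonfermentative yeasts were tested by the EUCAST microdilution recommendations with one change: plates were sealed and agitated at 350 rpm and 30°C for 48 h.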

Saccharomyces cerevisiae [27] = assay: Antifungal activity against Saccharomyces cerevisiae by EUCAST method; format: functional; outline: as §5
Talaromyces marneffei [28] = assay: Antifungal activity against Penicillium marneffei by EUCAST method; format: functional
[29] = Antifungal activity against Cryptococcus neoformans var. neoformans; format: functional; conditions: Cryptococcus deneoformans; outline: as §3
Cryptococcus gattii [30] = assay: Antifungal activity against Cryptococcus neoformans var. gattii by EUCAST method; format: functional, Cryptococcus bacillisporus; outline: as §3
Fusarium solani [31] = assay: Antifungal activity against Fusarium solani; format: functional
Nakaseomyces glabratus [32] = assay: Antifungal activity against Candida glabrata by EUCAST method; format: functional; outline: as §1
Curvularia australiensis [33] = assay: Antifungal activity against Bipolaris australiensis by EUCAST method; format: functional; outline: as §4
Trichosporon asahii [34] = assay: Antifungal activity against Trichosporon asahii; format: functional; outline: as §6
Mucor hiemalis = assay: Antifungal activity against Mucor hiemalis; format: functional
Fusarium solani [35] = assay: Antifungal activity against Fusarium solani by EUCAST method; format: functional
Aspergillus fumigatus [36] = assay: Antifungal activity against Aspergillus fumigatus by EUCAST method; format: functional
Sporothrix schenckii [37] = assay: Antifungal activity against Sporothrix schenckii by EUCAST method; format: functional; outline: as §2
Rhizomucor = assay: Antifungal activity against Rhizomucor species; format: functional
Scedosporium apiospermum [38] = assay: Antifungal activity against Scedosporium apiospermum by EUCAST method; format: functional; outline: as §2
Scedosporium apiospermum [39] = assay: Antifungal activity against Scedosporium apiospermum; format: functional; outline: as §2
[40] = Antifungal activity against Rhinocladiella aquaspersa by EUCAST method; format: functional; outline: as §4
Rhizopus arrhizus [41] = assay: Antifungal activity against Rhizopus oryzae by EUCAST method; format: functional; outline: as §2
Candida albicans [42] = assay: Antifungal activity against Candida albicans by EUCAST method; format: functional; outline: as §1
Aspergillus fumigatus [43] = assay: Antifungal activity against Aspergillus fumigatus; format: functional
Aspergillus niger [44] = assay: Antifungal activity against Aspergillus niger by EUCAST method; format: functional
Mucor [45] = assay: Antifungal activity against Mucor species by EUCAST method; format: functional
Curvularia lunata [46] = assay: Antifungal activity against Curvularia lunata by EUCAST method; format: functional; outline: as §4
Candida tropicalis [47] = assay: Antifungal activity against Candida tropicalis by EUCAST method; format: functional; outline: as §1
Trichosporon asahii [48] = assay: Antifungal activity against Trichosporon asahii by EUCAST method; format: functional; outline: as §6
Nakaseomyces glabratus [49] = assay: Antifungal activity against Candida glabrata; format: functional; outline: as §1
[50] = tested on: Meyerozyma guilliermondii; assay: Antifungal activity against Candida guilliermondii; format: functional; outline: as §1
Candida parapsilosis [51] = assay: Antifungal activity against Candida parapsilosis by EUCAST method; format: functional; conditions: Lodderomyces parapsilosis; outline: as §1
Cunninghamella [52] = assay: Antifungal activity against Cunninghamella species; format: functional
Clavispora lusitaniae [53] = assay: Antifungal activity against Candida lusitaniae; format: functional; outline: as §1
Penicillium sp. [54] = assay: Antifungal activity against Penicillium species by EUCAST method; format: functional
[55] = Antifungal activity against Rhinocladiella aquaspersa; format: functional; outline: as §4
Aspergillus flavus [56] = assay: Antifungal activity against Aspergillus flavus by EUCAST method; format: functional
Lichtheimia corymbifera [57] = assay: Antifungal activity against Absidia corymbifera; format: functional
Mucor [58] = assay: Antifungal activity against Mucor species; format: functional
Rhizopus arrhizus [59] = assay: Antifungal activity against Rhizopus oryzae; format: functional; outline: as §2
Trichosporon inkin [60] = assay: Antifungal activity against Trichosporon inkin; format: functional; outline: as §6
Candida albicans [61] = assay: Antifungal activity against Candida albicans; format: functional; outline: as §1

CCC(C)n1ncn(-c2ccc(N3CCN(c4ccc(OCC5COC(Cn6cncn6)(c6ccc(Cl)cc6Cl)O5)cc4)CC3)cc2)c1=O (stereo unspecified) [ITRACONAZOLE]
MIC [1]: 0.87 µg/mL (≈ 1.23 µM)
MFC (Aspergillus niger [2]): > 4 µg/mL
MIC (Cunninghamella [3]): 1.75 µg/mL (≈ 2.48 µM)
MFC (Talaromyces marneffei [4]): 0.25 µg/mL (≈ 0.354 µM)
MIC (Geotrichum candidum [5]): 1.45 µg/mL (≈ 2.05 µM)
MFC [6]: > 8 µg/mL
MIC (Lichtheimia corymbifera [7]): 2.5 µg/mL (≈ 3.54 µM)
MFC (Penicillium sp. [8]): > 2 µg/mL
MFC (Aspergillus terreus [9]): 0.5 µg/mL (≈ 0.709 µM)
MFC (Geotrichum candidum [10]): > 8 µg/mL
MIC (Aspergillus terreus [11]): 0.58 µg/mL (≈ 0.822 µM)
MFC (Lomentospora prolificans): > 8 µg/mL
MFC (Aspergillus flavus [12]): 0.5 µg/mL (≈ 0.709 µM)
MFC (Absidia): > 2 µg/mL
MIC (Pichia kudriavzevii [13]): 1.1 µg/mL (≈ 1.56 µM)
MFC (Saccharomyces cerevisiae [14]): > 4 µg/mL
MIC [15]: 0.11 µg/mL (≈ 0.156 µM)
MFC (Curvularia lunata [16]): 0.5 µg/mL (≈ 0.709 µM)
MFC (Curvularia australiensis [17]): 0.5 µg/mL (≈ 0.709 µM)
MFC (Candida parapsilosis [18]): 0.06 µg/mL (≈ 0.085 µM)
MFC (Cryptococcus gattii [19]): 0.5 µg/mL (≈ 0.709 µM)
MFC (Pichia kudriavzevii [20]): 0.5 µg/mL (≈ 0.709 µM)
MFC (Rhizopus): > 4 µg/mL
MFC (Sporothrix schenckii [21]): 0.5 µg/mL (≈ 0.709 µM)
MIC (Clavispora lusitaniae [22]): 0.07 µg/mL (≈ 0.0992 µM)
MFC (Fusarium oxysporum [23]): 0.25 µg/mL (≈ 0.354 µM)
MIC (Fusarium oxysporum [24]): 4.5 µg/mL (≈ 6.38 µM)
MFC (Candida tropicalis [25]): > 0.25 µg/mL
MIC (Trichosporon inkin [26]): 0.21 µg/mL (≈ 0.298 µM)
MIC (Saccharomyces cerevisiae [27]): 2 µg/mL (≈ 2.83 µM)
MIC (Talaromyces marneffei [28]): 0.25 µg/mL (≈ 0.354 µM)
MFC [29]: 0.5 µg/mL (≈ 0.709 µM)
MIC (Cryptococcus gattii [30]): 0.22 µg/mL (≈ 0.312 µM)
MFC (Fusarium solani [31]): > 8 µg/mL
MIC (Nakaseomyces glabratus [32]): 0.83 µg/mL (≈ 1.18 µM)
MIC (Curvularia australiensis [33]): 0.12 µg/mL (≈ 0.17 µM)
MFC (Trichosporon asahii [34]): > 4 µg/mL
MFC (Mucor hiemalis): > 8 µg/mL
MIC (Fusarium solani [35]): 6 µg/mL (≈ 8.5 µM)
MIC (Aspergillus fumigatus [36]): 0.46 µg/mL (≈ 0.652 µM)
MIC (Sporothrix schenckii [37]): 0.12 µg/mL (≈ 0.17 µM)
MFC (Rhizomucor): > 2 µg/mL
MIC (Scedosporium apiospermum [38]): 2.66 µg/mL (≈ 3.77 µM)
MFC (Scedosporium apiospermum [39]): > 4 µg/mL
MIC [40]: 0.12 µg/mL (≈ 0.17 µM)
MIC (Rhizopus arrhizus [41]): 4 µg/mL (≈ 5.67 µM)
MIC (Candida albicans [42]): 0.23 µg/mL (≈ 0.326 µM)
MFC (Aspergillus fumigatus [43]): 2 µg/mL (≈ 2.83 µM)
MIC (Aspergillus niger [44]): 0.98 µg/mL (≈ 1.39 µM)
MIC (Mucor [45]): 4.36 µg/mL (≈ 6.18 µM)
MIC (Curvularia lunata [46]): 0.03 µg/mL (≈ 0.0425 µM)
MIC (Candida tropicalis [47]): 0.56 µg/mL (≈ 0.794 µM)
MIC (Trichosporon asahii [48]): 0.17 µg/mL (≈ 0.241 µM)
MFC (Nakaseomyces glabratus [49]): > 4 µg/mL
MFC [50]: 2 µg/mL (≈ 2.83 µM)
MIC (Candida parapsilosis [51]): 0.32 µg/mL (≈ 0.453 µM)
MFC (Cunninghamella [52]): 4 µg/mL (≈ 5.67 µM)
MFC (Clavispora lusitaniae [53]): 0.25 µg/mL (≈ 0.354 µM)
MIC (Penicillium sp. [54]): 4.25 µg/mL (≈ 6.02 µM)
MFC [55]: 0.5 µg/mL (≈ 0.709 µM)
MIC (Aspergillus flavus [56]): 0.59 µg/mL (≈ 0.836 µM)
MFC (Lichtheimia corymbifera [57]): > 2 µg/mL
MFC (Mucor [58]): > 4 µg/mL
MFC (Rhizopus arrhizus [59]): > 8 µg/mL
MFC (Trichosporon inkin [60]): 0.25 µg/mL (≈ 0.354 µM)
MFC (Candida albicans [61]): 0.06 µg/mL (≈ 0.085 µM)
